The record followed here is ChEMBL document CHEMBL4038304, “Chiral Indolylarylsulfone Non-Nucleoside Reverse Transcriptase Inhibitors as New Potent and Broad Spectrum Anti-HIV-1 Agents” (J Med Chem, 2017).

System in the first series: not listed separately
Kind of series: Cytotoxicity against human MT4 cells assessed as cell viability by MTT assay. It is filed as cell-based.
Conditions: not given
In a few lines:
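Uninfected MT-4 cells scored for viability by MTT. […] Values are means of two to three independent experiments, each run in triplicate.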
For orientation: Tetrazolium assays rely on reduction of a dye to a coloured formazan, in cell work by metabolically active cells.
Regarding `Cc1cc(C)cc(S(=O)(=O)c2c(C(=O)NCc3ccc4nc(N)[nH]c4c3)[nH]c3ccc(Cl)cc23)c1`, the 50% cytotoxic concentration (CC50) (as a rule, the concentration giving 50% cytotoxicity) was 5890 nM.

On to `Cc1cc(C)cc(S(=O)(=O)c2c(C(=O)Nc3ccnc(C#N)c3)[nH]c3ccc(Cl)cc23)c1`, for which the CC50 was 6840 nM.

Another series concerns Human immunodeficiency virus 1. Kind of series: Antiviral activity against HIV1 NL4-3 infected in human […] cells assessed as protection against virus-induced cytopathic effect measured on day 5 post infection by MTT assay. It is filed as functional, cell-based. Particulars: Human immunodeficiency virus 1, NL4-3, 120 h. In a few lines:
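Values are means of two to three independent experiments, each run in triplicate. The lowest detectable concentration is reported where activity fell below the assay limit.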
Background: Protection from cytopathic effect is a common read-out in antiviral testing.
Regarding `Cc1cc(C)cc(S(=O)(=O)c2c(C(=O)N[C@H](C)C(=O)NCc3ccncc3)[nH]c3ccc(Cl)cc23)c1`, the 50% effective concentration (EC50) (in general, the concentration giving half of the maximal effect) was determined as 0.7 nM.

On to `Cc1cc(C)cc(S(=O)(=O)c2c(C(=O)NCc3ccc4nc(N)[nH]c4c3)[nH]c3ccc(Cl)cc23)c1`, for which the EC50 was found to be 0.6 nM.

For the compound `Cc1cc(C)cc(S(=O)(=O)c2c(C(=O)Nc3ccnc(C#N)c3)[nH]c3ccc(Cl)cc23)c1`, the EC50 is 0.7 nM.

System in another series: not listed separately
Put plainly: Selectivity index, ratio of CC50 for human MT4 cells to EC50 for HIV1 NL4-3 infected in human MT4 cells. In kind it is toxicity, cell-based. The following applies: read-out: Ratio CC50/EC50. In short, it runs like this: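 SI computed as CC50/EC50, using the MTT-based CC50 in uninfected MT-4 cells and the MTT-based EC50 against HIV-1 NL4-3-induced cell death in MT-4 cells. Experiments were run in triplicate, two to three times.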
As to `Cc1cc(C)cc(S(=O)(=O)c2c(C(=O)NCc3ccc4nc(N)[nH]c4c3)[nH]c3ccc(Cl)cc23)c1`, the selectivity ratio is above 9810.

As for `Cc1cc(C)cc(S(=O)(=O)c2c(C(=O)Nc3ccnc(C#N)c3)[nH]c3ccc(Cl)cc23)c1`, the selectivity ratio is above 9770.

A further series relates to Human immunodeficiency virus 1. Kind of series: Antiviral activity against HIV1 harboring reverse transcriptase K103N mutant infected in human […] cells assessed as protection against virus-induced cytopathic effect measured on day 5 post infection by MTT assay. The following applies: Human immunodeficiency virus 1, 120 h. It is filed as functional, cell-based.
As to `Cc1cc(C)cc(S(=O)(=O)c2c(C(=O)N[C@H](C)C(=O)NCc3ccncc3)[nH]c3ccc(Cl)cc23)c1`, the 50% effective concentration (EC50) worked out at 114 nM.

On to `Cc1cc(C)cc(S(=O)(=O)c2c(C(=O)NCc3ccc4nc(N)[nH]c4c3)[nH]c3ccc(Cl)cc23)c1`, for which the EC50 amounted to 18 nM.

`Cc1cc(C)cc(S(=O)(=O)c2c(C(=O)Nc3ccnc(C#N)c3)[nH]c3ccc(Cl)cc23)c1`: the EC50 came to 0.7 nM.

Another series relates to Human immunodeficiency virus 1. Kind of series: Antiviral activity against HIV1 harboring reverse transcriptase Y181C mutant infected in human […] cells assessed as protection against virus-induced cytopathic effect measured on day 5 post infection by MTT assay. The following applies: Human immunodeficiency virus 1, 120 h. In kind it is functional, cell-based.
Regarding `Cc1cc(C)cc(S(=O)(=O)c2c(C(=O)N[C@H](C)C(=O)NCc3ccncc3)[nH]c3ccc(Cl)cc23)c1`, the EC50 is 181 nM.

For `Cc1cc(C)cc(S(=O)(=O)c2c(C(=O)NCc3ccc4nc(N)[nH]c4c3)[nH]c3ccc(Cl)cc23)c1`, the EC50 worked out at 79 nM.

Regarding `Cc1cc(C)cc(S(=O)(=O)c2c(C(=O)Nc3ccnc(C#N)c3)[nH]c3ccc(Cl)cc23)c1`, the EC50 is 65 nM.

The next series relates to Human immunodeficiency virus 1. Kind of series: Antiviral activity against HIV1 harboring reverse transcriptase Y188L mutant infected in human […] cells assessed as protection against virus-induced cytopathic effect measured on day 5 post infection by MTT assay. In kind it is functional, cell-based. Particulars: Human immunodeficiency virus 1, 120 h.
Turning to `Cc1cc(C)cc(S(=O)(=O)c2c(C(=O)N[C@H](C)C(=O)NCc3ccncc3)[nH]c3ccc(Cl)cc23)c1`, the concentration giving a half-maximal response (EC50) was above 23100 nM.

The subject of another series is Human immunodeficiency virus 1. Put plainly: Antiviral activity against HIV1 harboring reverse transcriptase K103N /[…] double mutant infected in human […] cells assessed as protection against virus-induced cytopathic effect measured on day 5 post infection by MTT assay. It is filed as functional, cell-based. Particulars: Human immunodeficiency virus 1, 120 h.
On to `Cc1cc(C)cc(S(=O)(=O)c2c(C(=O)N[C@H](C)C(=O)NCc3ccncc3)[nH]c3ccc(Cl)cc23)c1`, for which the half-maximal effective concentration (EC50) came out at 7120 nM.

As to `Cc1cc(C)cc(S(=O)(=O)c2c(C(=O)NCc3ccc4nc(N)[nH]c4c3)[nH]c3ccc(Cl)cc23)c1`, the half-maximal effective concentration (EC50) was above 5890 nM.

For `Cc1cc(C)cc(S(=O)(=O)c2c(C(=O)Nc3ccnc(C#N)c3)[nH]c3ccc(Cl)cc23)c1`, the half-maximal effective concentration (EC50) is above 6840 nM.

The next series has as its system Human immunodeficiency virus 1. Kind of series: Ratio of EC50 for HIV-1 harboring reverse transcriptase K103N mutant infected in human MT4 cells to EC50 for HIV1 NL4-3 infected in human MT4 cells.
Conditions: not given
In kind it is functional. In short, it runs like this: (§1)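 Fold change calculated as EC50 against the stated resistant mutant HIV-1 strain divided by EC50 against wild-type NL4-3. Both EC50s come from MTT read-out of virus-induced death in MT-4 cells, mean of two to three independent experiments each in triplicate.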
In the case of `Cc1cc(C)cc(S(=O)(=O)c2c(C(=O)NCc3ccc4nc(N)[nH]c4c3)[nH]c3ccc(Cl)cc23)c1`, the “Ratio EC50” value turned out to be 30.

Turning to `Cc1cc(C)cc(S(=O)(=O)c2c(C(=O)Nc3ccnc(C#N)c3)[nH]c3ccc(Cl)cc23)c1`, the “Ratio EC50” value turned out to be 1.

For the next series, the system named is Human immunodeficiency virus 1. Kind of series: Ratio of EC50 for HIV-1 harboring reverse transcriptase Y181C mutant infected in human MT4 cells to EC50 for HIV1 NL4-3 infected in human MT4 cells. It is filed as functional.
Conditions: not given
In short, it runs like this: as §1
On to `Cc1cc(C)cc(S(=O)(=O)c2c(C(=O)NCc3ccc4nc(N)[nH]c4c3)[nH]c3ccc(Cl)cc23)c1`, for which the “Ratio EC50” value was determined as 132.

As for `Cc1cc(C)cc(S(=O)(=O)c2c(C(=O)Nc3ccnc(C#N)c3)[nH]c3ccc(Cl)cc23)c1`, the “Ratio EC50” value was determined as 92.

In the next series the test system is Human immunodeficiency virus 1. Kind of series: Ratio of EC50 for HIV-1 harboring reverse transcriptase K103N/[…] double mutant infected in human MT4 cells to EC50 for HIV1 NL4-3 infected in human MT4 cells. It is filed as functional.
Conditions: not given
In short, it runs like this: as §1
For `Cc1cc(C)cc(S(=O)(=O)c2c(C(=O)NCc3ccc4nc(N)[nH]c4c3)[nH]c3ccc(Cl)cc23)c1`, the “Ratio EC50” value is above 9810.

As for `Cc1cc(C)cc(S(=O)(=O)c2c(C(=O)Nc3ccnc(C#N)c3)[nH]c3ccc(Cl)cc23)c1`, the “Ratio EC50” value is listed as above 9771.

The target of the next series is Human immunodeficiency virus type 1 reverse transcriptase (Human immunodeficiency virus 1, UniProt Q72547). Kind of series: Inhibition of HIV1 NL4-3 reverse transcriptase His-tagged p66/p51 associated RNA dependent DNA polymerase activity expressed in Escherichia coli assessed as reduction in [3H]dTTP incorporation using poly(rA)/oligo(dT) as template/primer by scintillation counting analysis.
Conditions: not given
Consider `Cc1cc(C)cc(S(=O)(=O)c2c(C(=O)N[C@H](C)C(=O)NCc3ccncc3)[nH]c3ccc(Cl)cc23)c1`, for which the IC50 (usually the concentration needed to halve the response being measured) stood at 13000 nM.

As to `Cc1cc(C)cc(S(=O)(=O)c2c(C(=O)NCc3ccc4nc(N)[nH]c4c3)[nH]c3ccc(Cl)cc23)c1`, the concentration for half-maximal inhibition (IC50) came to 278 nM.

With `Cc1cc(C)cc(S(=O)(=O)c2c(C(=O)Nc3ccnc(C#N)c3)[nH]c3ccc(Cl)cc23)c1`, the concentration for half-maximal inhibition (IC50) worked out at 23 nM.

A further series deals with Human immunodeficiency virus type 1 reverse transcriptase (Human immunodeficiency virus 1, UniProt Q72547, K103N). Put plainly: Inhibition of HIV1 reverse transcriptase p66 K103N mutant associated RNA dependent DNA polymerase activity expressed in Escherichia coli assessed as reduction in [3H]dTTP incorporation using poly(rA)/oligo(dT) as template/primer by scintillation counting analysis.
Conditions: not given
For the compound `Cc1cc(C)cc(S(=O)(=O)c2c(C(=O)N[C@H](C)C(=O)NCc3ccncc3)[nH]c3ccc(Cl)cc23)c1`, the concentration for half-maximal inhibition (IC50) was above 50000 nM.

`Cc1cc(C)cc(S(=O)(=O)c2c(C(=O)NCc3ccc4nc(N)[nH]c4c3)[nH]c3ccc(Cl)cc23)c1`: the concentration for half-maximal inhibition (IC50) came to 183 nM.

Regarding `Cc1cc(C)cc(S(=O)(=O)c2c(C(=O)Nc3ccnc(C#N)c3)[nH]c3ccc(Cl)cc23)c1`, the IC50 is 72 nM.

In another series the target is Human immunodeficiency virus type 1 reverse transcriptase (Human immunodeficiency virus 1, UniProt Q72547, Y181I). Kind of series: Inhibition of HIV1 reverse transcriptase p66 Y181I mutant associated RNA dependent DNA polymerase activity expressed in Escherichia coli assessed as reduction in [3H]dTTP incorporation using poly(rA)/oligo(dT) as template/primer by scintillation counting analysis.
Conditions: not given
For `Cc1cc(C)cc(S(=O)(=O)c2c(C(=O)N[C@H](C)C(=O)NCc3ccncc3)[nH]c3ccc(Cl)cc23)c1`, the concentration for half-maximal inhibition (IC50) amounted to 61000 nM.

As to `Cc1cc(C)cc(S(=O)(=O)c2c(C(=O)NCc3ccc4nc(N)[nH]c4c3)[nH]c3ccc(Cl)cc23)c1`, the 50% inhibitory concentration (IC50) came to 284 nM.

With `Cc1cc(C)cc(S(=O)(=O)c2c(C(=O)Nc3ccnc(C#N)c3)[nH]c3ccc(Cl)cc23)c1`, the IC50 worked out at 306 nM.

System in the next series: not listed separately
Kind of series: Inhibition of HIV1 reverse transcriptase p66 K103N/[…] double mutant associated RNA dependent DNA polymerase activity expressed in Escherichia coli assessed as reduction in [3H]dTTP incorporation using poly(rA)/oligo(dT) as template/primer by scintillation counting analysis. The arrangement: species or system Human immunodeficiency virus 1.
Conditions: not given
Consider `Cc1cc(C)cc(S(=O)(=O)c2c(C(=O)N[C@H](C)C(=O)NCc3ccncc3)[nH]c3ccc(Cl)cc23)c1`, for which the IC50 was above 200000 nM.

`Cc1cc(C)cc(S(=O)(=O)c2c(C(=O)NCc3ccc4nc(N)[nH]c4c3)[nH]c3ccc(Cl)cc23)c1`: the IC50 came to 470 nM.

As to `Cc1cc(C)cc(S(=O)(=O)c2c(C(=O)Nc3ccnc(C#N)c3)[nH]c3ccc(Cl)cc23)c1`, the IC50 amounted to 514 nM.

A further series concerns the target Human immunodeficiency virus type 1 reverse transcriptase (Human immunodeficiency virus 1, UniProt Q72547, Y181C). Put plainly: Inhibition of HIV1 reverse transcriptase p66 Y181C mutant associated RNA dependent DNA polymerase activity expressed in Escherichia coli assessed as reduction in [3H]dTTP incorporation using poly(rA)/oligo(dT) as template/primer by scintillation counting analysis.
Conditions: not given
Turning to `Cc1cc(C)cc(S(=O)(=O)c2c(C(=O)N[C@H](C)C(=O)NCc3ccncc3)[nH]c3ccc(Cl)cc23)c1`, the 50% inhibitory concentration (IC50) was 61000 nM.
